EBNA-1 inh: blocks EBNA-1 binding to DNA. inhibition, % at 14.8 µM. EBNA-1 DNA binding, fluorescence polarization. AID 1950. 300,000 compounds, 0.34% hits; in the data active = inhibition above about 28%
procasp3 activ: activators of human procaspase-3. P42574. recombinant procaspase-3 D3A, Ac-DEVD-pNA absorbance 405 nm. activation, % at 8.5 µM. 330,000 compounds, 0.11% hits;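 active = activation above the mean of all tested compounds plus 3 SD, cut at about 21% in these data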;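 also: 0% = DMSO alone and 100% = DMSO wells spiked with extra 5 µM PC-3 D3A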
Target sequence (P42574 whole entry D9A/D28A/D175A): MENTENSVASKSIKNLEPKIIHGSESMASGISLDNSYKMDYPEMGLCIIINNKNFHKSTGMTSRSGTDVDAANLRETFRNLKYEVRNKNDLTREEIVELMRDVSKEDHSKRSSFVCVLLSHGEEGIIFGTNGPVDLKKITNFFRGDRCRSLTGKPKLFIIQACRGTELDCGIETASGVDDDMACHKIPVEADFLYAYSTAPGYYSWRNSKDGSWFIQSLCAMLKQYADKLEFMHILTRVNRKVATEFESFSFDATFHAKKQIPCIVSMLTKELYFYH
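Assay system: Autoprocessing-dead procaspase-3 D3A mutant enzyme; also added: Ac-DEVD-pNA; doses: one concentration, 8.5 µM nominal, 0.8% DMSO; times: 1 h compound preincubation, 2 h substrate hydrolysis at 25 °C; technique: 405 nm absorbance of p-nitroaniline, reads at 0 and 120 min; measure: % activation between DMSO and enzyme-spiked controls; repeats: single replicate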
Apaf1 inhib: human Apaf-1 inhibition. O14727. reconstituted apoptosome caspase-3 activity, DEVD-Rh110 fluorescence. inhibition, % at 20 µM. 330,000 compounds, 0.71% hits. AID 489030; active = inhibition of at least 40% at 20 µM;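 also: plate controls were DMSO wells for no effect and DEVD-CHO caspase inhibitor wells for full effect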
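System: Apoptosome proteins | Medium: Hepes pH 7.5 with detergent and BSA | Also added: Cytochrome c trigger plus (Z-DEVD)2-Rh110 caspase-3 substrate | Incubation: 30 min compound preincubation, 50 min activation, room temperature | Detection: Rhodamine 110 fluorescence at Ex 480/Em 540 nm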
ZTA DNA inh: ZTA (EBV) inhibition in EBNA-1 counter-screen; P03206; ZTA-DNA binding, fluorescence polarization; inhibition, % at 11 µM; 320,000 compounds, 0.15% hits; AID 2234; in the data active = inhibition above about 33%
GSTO1 counter: blocks human GSTO1 in RBBP9 counter-screen | P78417 | recombinant GSTO1, activity-based probe fluorescence polarization | inhibition, % at 5.96 µM | 300,000 compounds, 1.1% hits | AID 1974;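 active = inhibition above the campaign mean inhibition plus 3 SD, cut at about 35% in these data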;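 also: 0% = GSTO1-1 with DMSO and 100% = wells lacking GSTO1-1 enzyme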
procasp7 counter: counter-screen for procaspase-3 activators: activators of human procaspase-7 | 330,000 compounds, 0.093% hits | AID 463210 | recombinant procaspase-7, Ac-DEVD-pNA absorbance 405 nm; D23A/D198A/D206A triple mutant, cannot self-cleave; scale: DMSO 0, 5 µM enzyme 100 | activation, % at 8.5 µM;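 active = percent activation above the screen-wide mean plus 3 SD, cut at about 25% in these data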
Target sequence (P55210 whole entry D23A/D198A/D206A): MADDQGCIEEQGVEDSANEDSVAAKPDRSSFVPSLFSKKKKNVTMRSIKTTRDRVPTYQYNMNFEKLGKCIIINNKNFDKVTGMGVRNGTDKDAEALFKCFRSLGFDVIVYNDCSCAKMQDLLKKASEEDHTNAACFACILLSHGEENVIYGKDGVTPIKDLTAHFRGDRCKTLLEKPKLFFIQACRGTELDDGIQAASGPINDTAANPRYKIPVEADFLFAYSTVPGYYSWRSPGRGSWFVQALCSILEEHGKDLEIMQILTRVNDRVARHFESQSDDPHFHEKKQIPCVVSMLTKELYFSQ
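Assay system: Uncleavable procaspase-7 mutant enzyme | Input: 2 µM procaspase-7 mutant as dispensed | Timing: 1 h compound preincubation, 2 h substrate cleavage, 25 °C | Repeats: One well per compound | Control set: DMSO wells as 0%, DMSO with 5 µM added PC-7 as 100% | Technique: Epi-absorbance of released pNA at 405 nm, two timepoints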
EBNA-1 inh conf: EBNA-1 (EBV) inhibition, confirmation; Recombinant EBNA-1 DBD, Cy5-DNA fluorescence polarization; AID 2292; shares compounds with EBNA-1 inh; inhibition, % at 14.8 µM; 830 compounds, 35% hits;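 active = mean inhibition across replicates above a set limit taken from the earlier primary screen, cut at about 28% in these data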;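 also: plate controls were EBNA-1 protein with DMSO for no effect and wells lacking EBNA-1 for full effect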
ZTA counter trip: ZTA (EBV) inhibition, triplicate counter-screen. 830 tested, under 10 active. Zta-ZRE DNA binding, Cy5 fluorescence polarization. shares compounds with EBNA-1 inh. inhibition, % at 11.1 µM;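 active = mean inhibition over triplicates above a set limit taken from the primary EBNA-1 screen, cut at about 37% in these data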;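 also: purified full length Zta protein with Cy5 labeled ZRE DNA probe; 0% = Zta with DMSO and 100% = wells lacking Zta protein; inhibitors lower polarization by freeing the labeled DNA probe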
Numbers without * were called inactive; / = not tested or not shown. Shown are actives, neighbours in structure and some others; about 1.8% of the full set was active somewhere.

SMILES	EBNA-1 inh	procasp3 activ	Apaf1 inhib	ZTA DNA inh	GSTO1 counter	procasp7 counter	EBNA-1 inh conf	ZTA counter trip
Cc1ccc(C(C(=O)NCC2CCCO2)N(Cc2ccccc2F)C(=O)Cn2nnc(-c3cccs3)n2)cc1 (configuration not stated)	37*	1	25	-10	-2	-12	-1	0
O=C(CSc1ncn[nH]1)NCc1ccccc1Cl	-14	-1	3	-3	1	-4	/	/
COc1ccccc1NCC(=O)NC(=O)NC1CCCCC1	/	-12	6	/	/	4	/	/
CCc1ccc(/C=C2/C(=O)N(c3ccccc3)C(=S)N2CC(=O)OC)s1	41*	-8	2	8	-1	-16	21	1
COc1ccccc1CNC(=O)c1ccc2nc3[nH]c4ccccc4c3nc2c1	65*	-3	1	8	-7	-2	67*	-10
O=C(CCn1cnc2ccccc2c1=O)Nc1nc(-c2ccc(Br)cc2)cs1	32*	4	6	16	-1	-2	44*	26
O=C(CSc1nnc(-c2ccc(Br)cc2)o1)Nc1cccc2ccccc12	40*	4	6	-1	2	3	52*	0
CC1(c2ccc(OC(F)F)cc2)NC(=O)N(CC(=O)Nc2cccc(F)c2)C1=O (configuration not stated)	3	9	6	-2	-2	-1	/	/
Cc1cc(C)c2c(c1)c1nnc(SCCN3CCCCC3)nc1n2C	/	/	18	/	/	/	/	/
CC(=O)Nc1ccc(N=c2cc([N+](=O)[O-])cc(Cl)n2O)cc1	1	12	4	7	6	4	/	/
C=CCC[C@H](Cc1ccc(F)cc1)C(=O)OC[C@@H](NC(=O)[C@@H](CC=C)CC(=O)N(CCO)Cc1ccccc1)C(C)(C)C	/	-3	36	/	/	7	/	/
CC(/C=N\NC(=O)c1ccc2c(c1)OCO2)c1ccccc1 (configuration not stated)	-2	3	-7	4	2	-9	/	/
O=C(Cn1nc(C(=O)O)c2ccccc2c1=O)Nc1nc(-c2ccccc2)cs1	32*	-4	-20	-2	-4	4	30*	1
Cc1ccc(CC(NC(=O)c2ccc(C)cc2)C(=O)O)cc1 (configuration not stated)	/	3	10	/	/	3	/	/
CCCCN(C(=O)c1cc(CC)c(C)s1)c1c(N)n(CC(C)C)c(=O)[nH]c1=O	66*	0	9	-16	-6	0	4	-6
COc1cc(NC(=O)COC(=O)/C=C/c2ccc(Cl)cc2Cl)cc(OC)c1	53*	15	3	-2	0	12	59*	6
COc1ccc(C(=O)O)cc1S(=O)(=O)N1CCN(Cc2ccc3c(c2)OCO3)CC1	/	0	-5	/	/	-9	/	/
COCCn1c(Cc2ccccc2)nnc1SCC(=O)NC(C)C	87*	6	-11	19	-1	-3	3	3
CC(=O)Nc1ccc(S(=O)(=O)Nc2c(NC3CCCCC3)c3ccccc3oc2=O)cc1	32*	3	10	-12	-2	-4	-3	0
COc1ccc(-c2ncncc2-c2csc(C)n2)c(O)c1OC	-14	-5	4	-8	-5	3	/	/
CC(=O)Nc1ccc(S(=O)(=O)Nc2ccc(S(=O)(=O)Nc3ncccn3)cc2)cc1	82*	-4	7	8	-2	6	7	8
COc1ccc(NC(=O)CCC(=O)c2cccs2)cc1S(=O)(=O)Nc1ccc(Cl)cc1	34*	6	6	16	-5	-4	17	0
COc1ccc(C(=O)Nc2ccc(-c3ccc(NC(=O)c4ccc(OC)cc4)c(OC)c3)cc2OC)cc1	8	-5	5	9	0	-5	/	/
O=C(NN1C(=O)/C(=C/C=C/c2ccccc2)SC1=S)c1ccncc1	-16	-13	9	8	-5	-5	/	/
CCN(CC)S(=O)(=O)c1ccc(OCC2CCCCO2)c([N+](=O)[O-])c1 (configuration not stated)	-14	2	11	-4	-5	4	/	/
SMILES	EBNA-1 inh	procasp3 activ	Apaf1 inhib	ZTA DNA inh	GSTO1 counter	procasp7 counter	EBNA-1 inh conf	ZTA counter trip
Cc1cccnc1NC(=O)c1ccc(S(=O)(=O)N2CCC(C)CC2)cc1	31*	7	-1	18	-6	-6	4	2
CCc1cccc(NC(=O)CCCn2nc(CC)n3c(cc4occc43)c2=O)c1	-6	-1	2	-6	-4	16	/	/
CCCOc1cccc(-c2nnc(N)s2)c1	33*	3	-3	-10	4	-10	-6	5
Cc1cccc(C)c1NC(=O)Cn1nnc(C(=O)Nc2ccc(F)cc2F)c1N	28*	5	-11	-6	2	4	29*	-4
COc1ccc2nc(NC(=O)c3ccc(F)cc3)sc2c1	20	4	-3	19	-7	6	/	/
CCOC(=O)N=S(=O)(Oc1ccc([N+](=O)[O-])cc1)c1ccccc1 (configuration not stated)	137*	2	6	3	1	-4	-5	-1
COc1ccccc1C(=O)Nc1ccc(-c2nnn(CC(=O)NCc3ccco3)n2)cc1	42*	4	-2	3	-25	7	52*	19
Cc1ccc(N2CC(C(=O)N(C)CC(=O)Nc3ccc(Cl)c(C(F)(F)F)c3)CC2=O)cc1 (configuration not stated)	1	-2	14	-11	3	0	/	/
Cn1c(CNc2ccc(Cl)cc2)nc2ccccc21	-13	5	12	-14	7	2	/	/
O=C(Nc1nnc(C2CC2)s1)c1cncc(Br)c1	/	8	-10	/	/	4	/	/
O=C(C1CC1)N1CCN=C1SCc1ccc(F)cc1	5	-1	-4	-21	-9	-8	/	/
O=C(CNC(=O)c1ccc(-c2ccccc2)cc1)OCc1c(F)cccc1Cl	44*	6	-9	-17	-5	-6	76*	-12
Cc1nc(NC(=O)COC(=O)C2CC3CCCC(C2)C3=O)c(Cl)cc1Cl (configuration not stated)	/	8	-7	/	/	2	/	/
CCOC(=O)C1CCN(C(=O)COC(=O)c2oc3ccccc3c2C)CC1	6	3	-2	10	1	0	/	/
